{
  "source": "ChEMBL document CHEMBL4152234",
  "about": "“Aminobenzothiazole derivatives stabilize the thermolabile p53 cancer mutant Y220C and show anticancer activity in p53-Y220C cell lines” (Eur J Med Chem, 2018)",
  "type_in_all_cases": "cell-based",
  "key": {"[1]": {"system": "Cellular tumor antigen p53 (Homo sapiens), P04637 [Y220C]", "assay": "Activation of p53 Y220C mutant in human NUGC3 cells assessed as change in CDK1 mRNA level at 60 uM after 18 hrs by RT-PCR method relative to control", "procedure,_shortened": "(§1)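 p53 signalling qPCR array covering 84 genes. Cells were exposed for 18 h, with 0.5% DMSO in both compound and control samples. Total RNA was extracted and purified. Fold-changes were calculated by ΔΔCt using β2-microglobulin (B2M) as the housekeeping gene. Two independent biological replicates were run per cell line.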"}, "[2]": {"system": "Cellular tumor antigen p53 (Homo sapiens), P04637 [Y220C]", "assay": "Activation of p53 Y220C mutant in human NUGC3 cells assessed as change in BCL2 mRNA level at 60 uM after 18 hrs by RT-PCR method relative to control", "procedure,_shortened": "as §1"}, "[3]": {"system": "Cellular tumor antigen p53 (Homo sapiens), P04637 [Y220C]", "assay": "Activation of p53 Y220C mutant in human NUGC3 cells assessed as change in EGR1 mRNA level at 60 uM after 18 hrs by RT-PCR method relative to control", "procedure,_shortened": "as §1"}, "[4]": {"molecular_target": "T1, Cellular tumor antigen p53 (Homo sapiens, UniProt P04637)", "assay": "Activation of p53 in human NUGC4 cells assessed as change in CCNE1 mRNA level at 60 uM after 18 hrs by RT-PCR method relative to control", "details": "read-out: FC", "procedure,_shortened": "(§2)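 p53 signaling qPCR array of 84 p53-pathway genes. Cells were treated in 6-well plates for 18 h with 0.5% DMSO in compound and control samples. Total RNA was extracted and fold-changes were obtained by the ΔΔCt method against untreated control, with β2-microglobulin (B2M) as housekeeping gene. Two independent biological replicates per cell line.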"}, "[5]": {"molecular_target": "T1, Cellular tumor antigen p53", "assay": "Activation of p53 in human NUGC4 cells assessed as change in HDAC1 mRNA level at 60 uM after 18 hrs by RT-PCR method relative to control", "details": "read-out: FC", "procedure,_shortened": "as §2"}, "[6]": {"system": "Cellular tumor antigen p53 (Homo sapiens), P04637 [Y220C]", "assay": "Activation of p53 Y220C mutant in human NUGC3 cells assessed as change in CDKN2A mRNA level at 60 uM after 18 hrs by RT-PCR method relative to control", "procedure,_shortened": "as §1"}, "[7]": {"system": "Cellular tumor antigen p53 (Homo sapiens), P04637 [Y220C]", "assay": "Activation of p53 Y220C mutant in human NUGC3 cells assessed as change in CHEK1 mRNA level at 60 uM after 18 hrs by RT-PCR method relative to control", "procedure,_shortened": "as §1"}, "[8]": {"molecular_target": "T1, Cellular tumor antigen p53", "assay": "Activation of p53 in human NUGC4 cells assessed as change in TNF mRNA level at 60 uM after 18 hrs by RT-PCR method relative to control", "details": "read-out: FC"}, "[9]": {"molecular_target": "T1, Cellular tumor antigen p53", "assay": "Activation of p53 in human NUGC4 cells assessed as change in ATM mRNA level at 60 uM after 18 hrs by RT-PCR method relative to control", "details": "read-out: FC", "procedure,_shortened": "(§3)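 p53 signalling qPCR array covering 84 p53 pathway genes. Cells were exposed for 18 h, and compound and control wells both held 0.5% DMSO. Total RNA was extracted and purified. Fold-changes were calculated by the ΔΔCt method against the untreated sample, with β2-microglobulin (B2M) as the housekeeping gene. Each cell line was run in two independent biological replicates.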"}, "[10]": {"molecular_target": "T1, Cellular tumor antigen p53", "assay": "Activation of p53 in human NUGC4 cells assessed as change in PTEN mRNA level at 60 uM after 18 hrs by RT-PCR method relative to control", "details": "read-out: FC"}, "[11]": {"molecular_target": "T1, Cellular tumor antigen p53", "assay": "Activation of p53 in human NUGC4 cells assessed as change in STAT1 mRNA level at 60 uM after 18 hrs by RT-PCR method relative to control", "details": "read-out: FC"}, "[12]": {"molecular_target": "T1, Cellular tumor antigen p53", "assay": "Activation of p53 in human NUGC4 cells assessed as change in APAF1 mRNA level at 60 uM after 18 hrs by RT-PCR method relative to control", "details": "read-out: FC", "procedure,_shortened": "as §3"}, "[13]": {"system": "Cellular tumor antigen p53 (Homo sapiens), P04637 [Y220C]", "assay": "Activation of p53 Y220C mutant in human NUGC3 cells assessed as change in HDAC1 mRNA level at 60 uM after 18 hrs by RT-PCR method relative to control", "procedure,_shortened": "as §1"}, "[14]": {"system": "Cellular tumor antigen p53 (Homo sapiens), P04637 [Y220C]", "assay": "Activation of p53 Y220C mutant in human NUGC3 cells assessed as change in TNFRSF10B mRNA level at 60 uM after 18 hrs by RT-PCR method relative to control", "procedure,_shortened": "as §3"}, "[15]": {"molecular_target": "T1, Cellular tumor antigen p53", "assay": "Activation of p53 in human NUGC4 cells assessed as change in CRADD mRNA level at 60 uM after 18 hrs by RT-PCR method relative to control", "details": "read-out: FC", "procedure,_shortened": "as §2"}, "[16]": {"system": "Cellular tumor antigen p53 (Homo sapiens), P04637 [Y220C]", "assay": "Activation of p53 Y220C mutant in human NUGC3 cells assessed as change in TNFRSF10D mRNA level at 60 uM after 18 hrs by RT-PCR method relative to control", "procedure,_shortened": "as §3"}, "[17]": {"system": "Cellular tumor antigen p53 (Homo sapiens), P04637 [Y220C]", "assay": "Activation of p53 Y220C mutant in human NUGC3 cells assessed as change in MCL1 mRNA level at 60 uM after 18 hrs by RT-PCR method relative to control", "procedure,_shortened": "as §3"}, "[18]": {"system": "Cellular tumor antigen p53 (Homo sapiens), P04637 [Y220C]", "assay": "Activation of p53 Y220C mutant in human NUGC3 cells assessed as change in KAT2B mRNA level at 60 uM after 18 hrs by RT-PCR method relative to control", "procedure,_shortened": "as §3"}, "[19]": {"molecular_target": "T1, Cellular tumor antigen p53", "assay": "Activation of p53 in human NUGC4 cells assessed as change in EGFR mRNA level at 60 uM after 18 hrs by RT-PCR method relative to control", "details": "read-out: FC", "procedure,_shortened": "as §2"}, "[20]": {"molecular_target": "T1, Cellular tumor antigen p53", "assay": "Activation of p53 in human NUGC4 cells assessed as change in DNMT1 mRNA level at 60 uM after 18 hrs by RT-PCR method relative to control", "details": "read-out: FC", "procedure,_shortened": "as §2"}, "[21]": {"molecular_target": "T1, Cellular tumor antigen p53", "assay": "Activation of p53 in human NUGC4 cells assessed as change in PIDD1 mRNA level at 60 uM after 18 hrs by RT-PCR method relative to control", "details": "read-out: FC"}, "[22]": {"molecular_target": "T1, Cellular tumor antigen p53", "assay": "Activation of p53 in human NUGC4 cells assessed as change in TSC1 mRNA level at 60 uM after 18 hrs by RT-PCR method relative to control", "details": "read-out: FC"}, "[23]": {"system": "Cellular tumor antigen p53 (Homo sapiens), P04637 [Y220C]", "assay": "Activation of p53 Y220C mutant in human NUGC3 cells assessed as change in FAS mRNA level at 60 uM after 18 hrs by RT-PCR method relative to control", "procedure,_shortened": "as §1"}, "[24]": {"system": "Cellular tumor antigen p53 (Homo sapiens), P04637 [Y220C]", "assay": "Activation of p53 Y220C mutant in human NUGC3 cells assessed as change in RB1 mRNA level at 60 uM after 18 hrs by RT-PCR method relative to control", "procedure,_shortened": "as §3"}, "[25]": {"molecular_target": "T1, Cellular tumor antigen p53", "assay": "Activation of p53 in human NUGC4 cells assessed as change in ATR mRNA level at 60 uM after 18 hrs by RT-PCR method relative to control", "details": "read-out: FC", "procedure,_shortened": "as §3"}, "[26]": {"system": "Cellular tumor antigen p53 (Homo sapiens), P04637 [Y220C]", "assay": "Activation of p53 Y220C mutant in human NUGC3 cells assessed as change in RPRM mRNA level at 60 uM after 18 hrs by RT-PCR method relative to control", "procedure,_shortened": "as §3"}, "[27]": {"molecular_target": "T1, Cellular tumor antigen p53", "assay": "Activation of p53 in human NUGC4 cells assessed as change in BID mRNA level at 60 uM after 18 hrs by RT-PCR method relative to control", "details": "read-out: FC", "procedure,_shortened": "as §3"}, "[28]": {"molecular_target": "T1, Cellular tumor antigen p53", "assay": "Activation of p53 in human NUGC4 cells assessed as change in PCNA mRNA level at 60 uM after 18 hrs by RT-PCR method relative to control", "details": "read-out: FC"}, "[29]": {"system": "Cellular tumor antigen p53 (Homo sapiens), P04637 [Y220C]", "assay": "Activation of p53 Y220C mutant in human NUGC3 cells assessed as change in ATM mRNA level at 60 uM after 18 hrs by RT-PCR method relative to control", "procedure,_shortened": "as §1"}},
  "data": [
    {"smiles": "CCNC(=O)c1c(O)c(I)c(-n2cccc2)c2sc(N(CC)CC)nc12", "values": [
      {"measurement": "fold change (FC)", "setting": "[1]", "result": 1.5},
      {"measurement": "fold change (FC)", "setting": "[2]", "result": 1.7},
      {"measurement": "fold change (FC)", "setting": "[3]", "result": 1},
      {"measurement": "fold induction at 60 µM", "setting": "[4]", "result": 0.5},
      {"measurement": "fold induction at 60 µM", "setting": "[5]", "result": 0.8},
      {"measurement": "fold change (FC)", "setting": "[6]", "result": 1.3},
      {"measurement": "fold change (FC)", "setting": "[7]", "result": 1.2},
      {"measurement": "fold induction at 60 µM", "setting": "[8]", "result": 1.1},
      {"measurement": "fold induction at 60 µM", "setting": "[9]", "result": 1},
      {"measurement": "fold induction at 60 µM", "setting": "[10]", "result": 1},
      {"measurement": "fold induction at 60 µM", "setting": "[11]", "result": 0.9},
      {"measurement": "fold induction at 60 µM", "setting": "[12]", "result": 1},
      {"measurement": "fold change (FC)", "setting": "[13]", "result": 0.6},
      {"measurement": "fold change (FC)", "setting": "[14]", "result": 1.8},
      {"measurement": "fold induction at 60 µM", "setting": "[15]", "result": 0.8},
      {"measurement": "fold change (FC)", "setting": "[16]", "result": 1},
      {"measurement": "fold change (FC)", "setting": "[17]", "result": 1.7},
      {"measurement": "fold change (FC)", "setting": "[18]", "result": 0.8},
      {"measurement": "fold induction at 60 µM", "setting": "[19]", "result": 1},
      {"measurement": "fold induction at 60 µM", "setting": "[20]", "result": 0.8},
      {"measurement": "fold induction at 60 µM", "setting": "[21]", "result": 0.8},
      {"measurement": "fold induction at 60 µM", "setting": "[22]", "result": 1.1},
      {"measurement": "fold change (FC)", "setting": "[23]", "result": 2.6},
      {"measurement": "fold change (FC)", "setting": "[24]", "result": 0.9},
      {"measurement": "fold induction at 60 µM", "setting": "[25]", "result": 0.9},
      {"measurement": "fold change (FC)", "setting": "[26]", "result": 1.4},
      {"measurement": "fold induction at 60 µM", "setting": "[27]", "result": 0.7},
      {"measurement": "fold induction at 60 µM", "setting": "[28]", "result": 0.6},
      {"measurement": "fold change (FC)", "setting": "[29]", "result": 0.9}
    ]}
  ]
}
